Experimental findings from ChEMBL document CHEMBL1150253, “Synthesis and anti-platelet evaluation of 2-benzoylaminobenzoate analogs” (Bioorg Med Chem, 2008) are described below.

By IC50 is commonly meant the concentration that inhibits the measured activity by half. Low values mean higher potency, high ones lower potency.

For assay [1], the system named is Platelet. Put plainly: Inhibition of arachidonic acid-induced TxB2 formation in human platelet at 0.5 uM per 3 x 10^8 platelets by immunoassay. Format: functional. The procedure, abridged:
(§1)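 Washed human platelets were suspended in Tyrode's solution with Ca²⁺, glucose and BSA and preincubated with DMSO or compound at 37 °C for 3 min. Arachidonic acid was then added. After 5 min the reaction was stopped with EDTA (2 mM) plus indomethacin. Samples were centrifuged for 3 min at 13,000 rpm. Supernatant TxB2 was measured by enzyme immunoassay and expressed per 3 × 10⁸ platelets. Values are mean ± SEM, n = 3.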

The test system of assay [2] is Blood. Put plainly: Inhibition of collagen-induced platelet aggregation in human blood after 3 mins by turbidimetric assay. Conditions: 0.05 h.
Assay [3] has as its system Blood. Kind of assay: Inhibition of thrombin-induced platelet aggregation in human blood after 3 mins by turbidimetric assay. The following applies: 0.05 h.
Assay [4] relates to Platelet. Kind of assay: Inhibition of arachidonic acid-induced TxB2 formation in human platelet at 1 uM per 3 x 10^8 platelets by immunoassay. Type of assay: functional. The method in brief: as §1
For assay [5], the system named is Blood. Kind of assay: Inhibition of U46619-induced platelet aggregation in human blood after 3 mins by turbidimetric assay. Format: functional, tissue-based. Conditions: 0.05 h. The procedure, abridged:
(§2)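 Washed human platelets were prepared from ACD-anticoagulated blood of healthy volunteers who had taken no drugs for two weeks. They were resuspended at 3 × 10⁸/ml in Tyrode's solution with Ca²⁺ 2 mM, glucose 11.1 mM and BSA 3.5 mg/ml. Platelets were preincubated with DMSO (0.5%) or compound at 37 °C for 3 min, stirring at 1200 rpm. Inducers were arachidonic acid, collagen, U46619 or thrombin (0.1 U/ml). Aggregation was read by light transmission. IC50 is mean ± SEM, n = 3.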

Assay [6] deals with Blood. Put plainly: Inhibition of arachidonic acid-induced platelet aggregation in human blood after 3 mins by turbidimetric assay. The following applies: 0.05 h. Type of assay: functional, tissue-based. The method in brief: as §2
Assay [7] relates to Platelet. Kind of assay: Inhibition of arachidonic acid-induced TxB2 formation in human platelet at 200 uM per 3 x 10^8 platelets by immunoassay. Format: functional. The procedure, abridged: as §1

As for `CCCOC(=O)c1ccc(Cl)cc1NC(=O)c1ccccc1Cl`, the results for the Activity in the assay with Platelet [1] and in the assay with Platelet [4] were 62.56 ng and 32.52 ng, respectively. Also, the half-maximal inhibitory concentration (IC50) in the assay with Blood [2] is 2.3 µM; with Blood [3], greater than 100 µM; in the assay with Blood [5], greater than 100 µM; in the assay on Blood [6], 0.7 µM.
`CCCOC(=O)c1ccc(Cl)cc1NC(=O)c1c(F)cccc1F`: the Activity in the assay on Platelet [1] is given as 45.47 ng; in the assay with Platelet [4], 7.74 ng. The IC50 in the assay with Blood [3] was 48.8 µM; with Blood [5], greater than 100 µM; in the assay on Blood [6], 0.5 µM.
For `COC(=O)c1ccc(Cl)cc1NC(=O)c1c(F)cccc1F`, the Activity is listed as 61.18 ng in the assay with Platelet [1] and 29.48 ng with Platelet [4]. Also, the IC50 with Blood [3] was greater than 100 µM; in the assay with Blood [5], greater than 100 µM; in the assay on Blood [6] it was 0.7 µM.
As for `CC(=O)Oc1ccccc1C(=O)O` [ASPIRIN], the IC50 in the assay with Blood [2] was 153 µM; in the assay on Blood [3] it was greater than 100 µM; with Blood [5], greater than 100 µM; with Blood [6], 150 µM. In the assay with Platelet [7], this compound gave an Activity of 26.68 ng.
`COc1ccc2c(c1)c(CC(=O)O)c(C)n2C(=O)c1ccc(Cl)cc1` [INDOMETHACIN]: the Activity in the assay with Platelet [1] stood at 3.09 ng. The IC50 in the assay on Blood [2] was 0.4 µM; in the assay with Blood [3] it was greater than 100 µM; in the assay with Blood [5], greater than 100 µM; with Blood [6] it was 0.12 µM.
